# Reference: ChEMBL document CHEMBL1828544, “Structural modification of honokiol, a biphenyl occurring in Magnolia officinalis: the evaluation of honokiol analogues as inhibitors of angiogenesis and for their cytotoxicity and structure-activity relationship” (J Med Chem, 2011)
# Activity calls are given as the source filed them. The calls are words filed in the database; no cut-off is given here.
# Columns and labels:
# [1] = Antiproliferative activity against mouse LL/2 cells after 24 hrs by MTT assay; assay type: functional, cell-based; conditions: Lewis lung carcinoma
# Method in brief: (§1)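 Cells (5 × 10^3/well) kept at 37 °C, 5% CO2 and treated with varied compound concentrations for 24 h. MTT given for a further 3 h, precipitate dissolved in DMSO, absorbance taken at 570 nm. IC50 calculated from percentage growth relative to untreated control.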
# Danio rerio [2] = species on record: Danio rerio; assay: Antiangiogenic activity in fli-1:enhanced GFP expressing transgenic zebrafish embryo assessed as inhibition of neovacularisation at 10 uM after 24 hrs relative to control; assay type: functional
# Method in brief: (§2)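 fli-1:EGFP transgenic zebrafish embryos sorted at about 6 hpf (6 per well), exposed in embryo water to compound at 5–40 μM for 24 h. Then anesthetized with 0.05% 2-phenoxyethanol, photographed and quantified.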
# HUVEC [3] = assay: Antiangiogenic activity against human HUVEC cells assessed as inhibition of tube formation at 20 uM after 12 hrs by matrigel-based assay relative to honokiol; assay type: functional
# Method in brief: (§3)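 HUVECs (1 × 10^4) in DMEM with compound (20 μM) plated on Matrigel that had set at 37 °C for 45 min; controls got DMEM alone. After 12 h at 37 °C, capillary networks were photographed and intact tubes counted in five random regions. Inhibition expressed as percentage of control.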
# Danio rerio [4] = species on record: Danio rerio; assay: Antiangiogenic activity in fli-1:enhanced GFP expressing transgenic zebrafish embryo assessed as inhibition of neovacularisation at 5 uM after 24 hrs relative to control; assay type: functional; method in brief: as §2
# HUVEC [5] = assay: Antimigratory activity against human HUVEC cells assessed as migration rate at 40 uM after 24 hrs by wound-healing assay relative to control; assay type: functional
# Method in brief: (§4)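 HUVEC monolayers grown overnight to confluence on 0.1% gelatin, scratched with pipet tips, washed, then kept in serum-free DMEM with compound (20 or 40 μM) for 24 h at 37 °C, 5% CO2; control serum-free DMEM. Migrated cells counted manually from images at 0 and 24 h, three random fields; three independent experiments, mean ± SE.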
# HUVEC [6] = assay: Antiangiogenic activity against human HUVEC cells assessed as inhibition of tube formation at 20 uM after 12 hrs by matrigel-based assay; assay type: functional; method in brief: as §3
# A549 = assay: Antiproliferative activity against human A549 cells after 24 hrs by MTT assay; assay type: functional, cell-based; conditions: A549, 24 h; method in brief: as §1
# HUVEC [7] = assay: Antiproliferative activity against human HUVEC cells after 24 hrs by MTT assay; assay type: functional, cell-based
# Method in brief: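 Primary HUVECs grown on gelatin in M-199 with 20% FBS, 10 ng/mL bFGF, 2 ng/mL VEGF, 5% CO2, 37 °C. Cells (5 × 10^3/well) exposed to a range of compound concentrations for 24 h. MTT added for 3 h, formazan dissolved in DMSO, absorbance read at 570 nm. IC50 from percentage growth versus untreated control.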
# Danio rerio [8] = species on record: Danio rerio; assay: Antiangiogenic activity in fli-1:enhanced GFP expressing transgenic zebrafish embryo assessed as inhibition of dorsal longitudinal anastomic vessel sprouts after 48 hrs; assay type: functional, organism-based
# Method in brief: (§5)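 Transgenic fli-1:EGFP zebrafish embryos (GFP across endothelium) sorted at about 6 hpf, 6 per well, with dead or unhealthy ones removed. Compound (10, 20, 40 μM) added to embryo water (0.2 g/L instant ocean salt) from 6 hpf for 48 h. Embryos then anesthetized in 0.05% 2-phenoxyethanol, imaged, and intersomitic and dorsal longitudinal anastomotic vessel sprouts assessed.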
# Danio rerio [9] = species on record: Danio rerio; assay: Antiangiogenic activity in fli-1:enhanced GFP expressing transgenic zebrafish embryo assessed as inhibition of neovacularisation at 20 uM after 24 hrs relative to control; assay type: functional; method in brief: as §2
# HUVEC [10] = assay: Antimigratory activity against human HUVEC cells at 20 uM after 24 hrs by wound-healing assay; assay type: functional, cell-based; method in brief: as §4
# HUVEC [11] = assay: Antimigratory activity against human HUVEC cells after 24 hrs by wound-healing assay relative to honokiol; assay type: functional; method in brief: as §4
# HepG2 = assay: Antiproliferative activity against human HepG2 cells after 24 hrs by MTT assay; assay type: functional, cell-based; conditions: HepG2, 24 h; method in brief: as §1
# Danio rerio [12] = species on record: Danio rerio; assay: Antiangiogenic activity in fli-1:enhanced GFP expressing transgenic zebrafish embryo assessed as inhibition of intersomitic vessel sprouts after 48 hrs; assay type: functional, organism-based; method in brief: as §5
# Danio rerio [13] = species on record: Danio rerio; assay: Antiangiogenic activity in fli-1:enhanced GFP expressing transgenic zebrafish embryo assessed as inhibition of neovacularisation at 40 uM after 24 hrs relative to control; assay type: functional; method in brief: as §2
IC50 (A549),IC50 (HepG2),SMILES,IC50 [1],inhibition (INH) (Danio rerio [2]),fold change (FC) (HUVEC [3]),inhibition (INH) (Danio rerio [4]),Migration rate relative to control (HUVEC [5]),inhibition at 20 µM (HUVEC [6]),IC50 (HUVEC [7]),inhibition (Danio rerio [8]),inhibition (INH) (Danio rerio [9]),Activity (HUVEC [10]),fold change (FC) (HUVEC [11]),inhibition (Danio rerio [12]),inhibition (INH) (Danio rerio [13])
28.6 µM,20.9 µM,C=CCc1cc(C=O)c(OC)c(-c2ccc(O)c(CC=C)c2)c1,20.4 µM,<25%,–,<25%,63.2%,82.5%,32.5 µM,–,25%,Active,–,–,25%
–,55.3 µM,C=CCc1ccc(O)c(-c2ccc(OC)c(CC=C)c2)c1 [METHYLHONOKIOL],68.8 µM,<25%,–,<25%,54.2%,34.9%,55.8 µM,–,25%,Active,–,–,25%

# Further lines, the compound ahead of its results:
SMILES,IC50 (A549),IC50 (HepG2),IC50 [1],inhibition (INH) (Danio rerio [2]),fold change (FC) (HUVEC [3]),inhibition (INH) (Danio rerio [4]),Migration rate relative to control (HUVEC [5]),inhibition at 20 µM (HUVEC [6]),IC50 (HUVEC [7]),inhibition (Danio rerio [8]),inhibition (INH) (Danio rerio [9]),Activity (HUVEC [10]),fold change (FC) (HUVEC [11]),inhibition (Danio rerio [12]),inhibition (INH) (Danio rerio [13])
C=CCc1cc(C=O)c(O)c(-c2cc(C=O)c(O)c(CC=C)c2)c1,30.2 µM,10.7 µM,21.7 µM,25%,2.5,<25%,21.2%,21.3%,15.1 µM,Dose-dependent effect,50%,Active,1.5,Dose-dependent effect,–
C=CCc1cc(C=O)c(O)c(-c2ccc(O)c(CC=C)c2)c1,43.6 µM,32.9 µM,65.3 µM,25%,–,<25%,34.2%,41.2%,46.2 µM,–,25%,Active,–,–,–
C=CCc1ccc(O)c(-c2ccc(O)c(CC=C)c2)c1 [HONOKIOL],–,–,65.4 µM,25%,–,<25%,38.5%,51.4%,52.6 µM,–,50%,Active,–,–,–
